From ChEMBL document CHEMBL1124180, “Asymmetric synthesis and properties of the enantiomers of the antibacterial agent 7-(3-aminopyrrolidin-1-yl)-1-(2,4-difluorophenyl)-1,4-dihydro-6- fluoro-4-oxo-1,8-naphthyridine-3-carboxylic acid hydrochloride” (J Med Chem, 1988)
Values after ≈ are worked out from the molar mass of the structure shown.

Columns and labels:
[1] = tested on: Bacteroides thetaiotaomicron; test: microbe, parasite or virus in culture; conditions: ATCC 29741
Bacteroides fragilis [2] = test: In vitro activity against Bacteroides fragilis (UC-2); assay type: functional
Summary of the method: (§1)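 MIC determined under anaerobic conditions on Wilkins-Chalgren agar.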

Mus musculus [3] = test: In vivo activity against Pseudomonas aeruginosa A5007 (100X LD50), administered po( each compound tested at 3 doses with 10 animals); assay type: functional
Summary of the method: (§2)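 Mice were challenged intraperitoneally with the organism. The compound was given orally as a total dose split into equal portions at 1 and 5 h post-infection. Three doses were used, with 10 animals per dose.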

Bacteroides fragilis [4] = test: In vitro activity against Bacteroides fragilis (SFM2975-7); assay type: functional
Summary of the method: as §1

Parvimonas micra [5] = test: In vitro activity against Peptostreptococcus micros (ATCC 33270); assay type: functional
Summary of the method: as §1

Mus musculus [6] = test: In vivo activity against Escherichia coli Juhl(100X LD50), when administered po( each compound tested at 3 doses with 10 animals); assay type: functional
Summary of the method: as §2

Finegoldia magna = test: In vitro activity against Peptococcus magnus (ATCC 29328); assay type: functional
Summary of the method: as §1

Mus musculus [7] = test: In vivo activity against Pseudomonas aeruginosa A5007 (100X LD50), administered sc ( each compound tested at 3 doses with 10 animals); assay type: functional
Summary of the method: (§3)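 Mice were challenged intraperitoneally with the organism. The compound was given subcutaneously as a total dose split into equal portions at 1 and 5 h post-infection. Three doses were used, with 10 animals per dose.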

Peptostreptococcus = test: In vitro activity against Peptostreptococcus sp.(TB-11); assay type: functional
Summary of the method: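 MIC for anaerobic bacteria, measured on Wilkins-Chalgren agar.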

Hoylesella loescheii = test: In vitro activity against Bacteroides loescheii (ATCC 15930).; assay type: functional
Summary of the method: as §1

Veillonella parvula = test: In vitro activity against Veillonella parvula (ATCC 10790); assay type: functional
Summary of the method: (§4)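 Anaerobic MICs measured by agar dilution on Wilkins-Chalgren agar.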

Prevotella bivia [8] = test: In vitro activity against t Bacteroides bivius(B 6140); assay type: functional
Summary of the method: as §4

Prevotella disiens = test: In vitro activity against Bacteroides disiens (ATCC 29426); assay type: functional
Summary of the method: as §1

Cutibacterium acnes = test: In vitro activity against Propionibacterium acnes (132); assay type: functional
Summary of the method: as §1

Phocaeicola vulgatus [9] = test: In vitro activity against Bacteroides vulgatus(792); assay type: functional
Summary of the method: as §1

Bacteroides fragilis [10] = test: In vitro activity against Bacteroides fragilis (105AT25285); assay type: functional
Summary of the method: as §1

[11] = tested on: Peptostreptococcus anaerobius; test: In vitro activity against Peptostreptococcus anaerobius (ATCC 27337); assay type: functional
Summary of the method: as §1

Bacteroides fragilis [12] = test: In vitro activity against Bacteroides fragilis (SFM2929-1); assay type: functional
Summary of the method: as §1

Phocaeicola vulgatus [13] = test: In vitro activity against Bacteroides vulgatus(SFBC 2375); assay type: functional
Summary of the method: as §1

Mus musculus [14] = test: In vivo activity against Escherichia coli Juhl(100X LD50), when administered sc( each compound tested at 3 doses with 10 animals); assay type: functional
Summary of the method: as §3

[15] = tested on: Prevotella melaninogenica; test: In vitro activity against Bacteroides melaninogenicus (ATCC 25845).; assay type: functional
Summary of the method: as §1

Bacteroides fragilis [16] = test: In vitro activity against Bacteroides fragilis (SFM2906A); assay type: functional
Summary of the method: as §1

Fusobacterium nucleatum = test: In vitro activity against Fusobacterium nucleatum (ATCC 25586); assay type: functional
Summary of the method: as §1

Fusobacterium = test: In vitro activity against Fusobacterium sp.(GS-10); assay type: functional
Summary of the method: as §1

Bacteroides fragilis [17] = test: In vitro activity against Bacteroides fragilis (784); assay type: functional
Summary of the method: as §1

[18] = tested on: Peptoniphilus asaccharolyticus; test: In vitro activity against Peptococcus asaccharolyticus (ATCC 14963).; assay type: functional
Summary of the method: as §1

[19] = tested on: Bacteroides thetaiotaomicron; test: In vitro activity against Bacteroides thetaiotaomicron (ATCC 29742); assay type: functional
Summary of the method: as §1

Clostridium perfringens [20] = test: In vitro activity against Clostridium perfringens (SFBC 2026); assay type: functional
[21] = tested on: Bacteroides thetaiotaomicron; test: In vitro activity against Bacteroides thetaiotaomicron (SFM2975-2); assay type: functional
Summary of the method: as §1

Clostridium perfringens [22] = test: In vitro activity against Clostridium perfringens (104AT13124); assay type: functional
Prevotella bivia [23] = test: In vitro activity against Bacteroides bivius(B 6140); assay type: functional
Summary of the method: as §1

Parvimonas micra [24] = test: In vitro activity against Peptostreptococcus micros (ATCC 33270).; assay type: functional
Summary of the method: as §1

Thomasclavelia ramosa = test: In vitro activity against Clostridium ramosum (7); assay type: functional
Summary of the method: as §1

[25] = tested on: Bacteroides thetaiotaomicron; test: In vitro activity against thetaiotaomicron (ATCC 29741); assay type: functional
Summary of the method: as §4

Clostridioides difficile [26] = test: In vitro activity against Clostridium difficile (ATCC 9689); assay type: functional
[27] = tested on: Bacteroides thetaiotaomicron; test: In vitro activity against Bacteroides thetaiotaomicron (106); assay type: functional
Summary of the method: as §1

Clostridioides difficile [28] = test: In vitro activity against Clostridium difficile (ATCC 17857); assay type: functional

SMILES	MIC (Bacteroides fragilis [2]) [µg/mL]	MIC (Bacteroides fragilis [4]) [µg/mL]	MIC (Finegoldia magna) [µg/mL]	MIC (Peptostreptococcus) [µg/mL]	MIC (Hoylesella loescheii) [µg/mL]	MIC (Veillonella parvula) [µg/mL]	MIC (Prevotella disiens) [µg/mL]	MIC (Phocaeicola vulgatus [9]) [µg/mL]	MIC (Bacteroides fragilis [10]) [µg/mL]	MIC (Phocaeicola vulgatus [13]) [µg/mL]	MIC [15] [µg/mL]	MIC (Bacteroides fragilis [16]) [µg/mL]	MIC (Fusobacterium nucleatum) [µg/mL]	MIC (Bacteroides fragilis [17]) [µg/mL]	MIC [18] [µg/mL]	also measured
O=C(O)c1cn(C2CC2)c2cc(N3CCNCC3)c(F)cc2c1=O [CIPROFLOXACIN]	4 (≈ 12.1 µM)	8 (≈ 24.1 µM)	0.25 (≈ 0.754 µM)	2 (≈ 6.04 µM)	8 (≈ 24.1 µM)	0.25 (≈ 0.754 µM)	2 (≈ 6.04 µM)	8 (≈ 24.1 µM)	4 (≈ 12.1 µM)	8 (≈ 24.1 µM)	2 (≈ 6.04 µM)	4 (≈ 12.1 µM)	4 (≈ 12.1 µM)	4 (≈ 12.1 µM)	2 (≈ 6.04 µM)	MIC [1]: 32 µg/mL (≈ 96.6 µM); ED50 (Mus musculus [3]): 15.1 mg/kg; MIC (Parvimonas micra [5]): 0.5 µg/mL (≈ 1.51 µM); ED50 (Mus musculus [6]): 1.3 mg/kg; ED50 (Mus musculus [7]): 4.1 mg/kg; MIC (Prevotella bivia [8]): 2 µg/mL (≈ 6.04 µM); MIC (Cutibacterium acnes): 2 µg/mL (≈ 6.04 µM); MIC [11]: 2 µg/mL (≈ 6.04 µM); MIC (Bacteroides fragilis [12]): 8 µg/mL (≈ 24.1 µM); ED50 (Mus musculus [14]): 0.3 mg/kg; MIC (Fusobacterium): 4 µg/mL (≈ 12.1 µM)
CCC[C@@H]1C[C@@H](C(=O)N[C@@H]([C@H]2O[C@H](SC)[C@H](O)[C@@H](O)[C@H]2O)[C@H](C)Cl)N(C)C1 [CLINDAMYCIN]	0.5 (≈ 1.18 µM)	2 (≈ 4.71 µM)	1 (≈ 2.35 µM)	0.06 (≈ 0.141 µM)	0.5 (≈ 1.18 µM)	0.06 (≈ 0.141 µM)	< 0.015	< 0.015	2 (≈ 4.71 µM)	< 0.015	0.03 (≈ 0.0706 µM)	0.5 (≈ 1.18 µM)	0.25 (≈ 0.588 µM)	1 (≈ 2.35 µM)	0.06 (≈ 0.141 µM)	MIC [19]: 4 µg/mL (≈ 9.41 µM); MIC (Clostridium perfringens [20]): 0.25 µg/mL (≈ 0.588 µM); MIC [21]: 0.5 µg/mL (≈ 1.18 µM); MIC (Clostridium perfringens [22]): 0.03 µg/mL (≈ 0.0706 µM); MIC (Prevotella bivia [23]): < 0.015 µg/mL; MIC (Parvimonas micra [24]): 0.06 µg/mL (≈ 0.141 µM); MIC (Thomasclavelia ramosa): 1 µg/mL (≈ 2.35 µM); MIC [25]: 8 µg/mL (≈ 18.8 µM); MIC (Clostridioides difficile [26]): 4 µg/mL (≈ 9.41 µM); MIC [27]: 4 µg/mL (≈ 9.41 µM); MIC (Clostridioides difficile [28]): 8 µg/mL (≈ 18.8 µM)
